Consider two compounds from ChEMBL document CHEMBL1144550, “Molecular probes of DNA bulges: functional assay and spectroscopic analysis” (Bioorg Med Chem, 2007).

Active and inactive are the calls of the source. No cut-off for these calls is given here.

Assay [1] can be described thus: Effect on DNA binding assessed as binding to HT3GTTG synthetic oligo sequence code by measuring fluorescence quenching due to GC base pairs next to bulge in bulge binding assay. Further details: species or system Homo sapiens. In a few lines: (§1)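 Dissociation constants for a panel of 17 synthetic bulged oligos, taken from changes in drug fluorescence in emission spectra (excitation 360 nm, emission 480 nm) at 5 °C. Binding appears either as quenching or as stimulation of drug fluorescence. Values are given with standard deviations.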

A short description of assay [2]: Effect on DNA binding assessed as binding to HT3AGT synthetic oligo sequence code by measuring fluorescence stimulation due to AT base pairs next to bulge in bulge binding assay. On the set-up: species or system Homo sapiens. The essentials: as §1
Assay [3] is described as follows: Effect on DNA binding assessed as binding to HT3GGTC synthetic oligo sequence code by measuring fluorescence quenching due to GC base pairs next to bulge in bulge binding assay. On the set-up: species or system Homo sapiens. The essentials: as §1
Assay [4] in a line: Effect on DNA binding assessed as binding to HT3AGTC synthetic oligo sequence code by measuring fluorescence stimulation due to AT base pairs next to bulge in bulge binding assay. Further details: species or system Homo sapiens. In a few lines: as §1
Assay [5] can be described thus: Effect on DNA binding assessed as binding to HT3CGTA synthetic oligo sequence code by measuring fluorescence stimulation due to AT base pairs next to bulge in bulge binding assay. On the set-up: species or system Homo sapiens. In a few lines: as §1
The nature of assay [6]: Effect on DNA binding assessed as binding to HT3AGCTT synthetic oligo sequence code by measuring fluorescence stimulation due to AT base pairs next to bulge in bulge binding assay. On the set-up: species or system Homo sapiens. In a few lines:
as §1

Assay [7] is described as follows: Effect on DNA binding assessed as binding to HT3AGTT synthetic oligo sequence code by measuring fluorescence stimulation due to AT base pairs next to bulge in bulge binding assay. On the set-up: species or system Homo sapiens. In a few lines: as §1
Assay [8] can be described thus: Effect on DNA binding assessed as binding to HT3TGTA synthetic oligo sequence code by measuring fluorescence stimulation due to AT base pairs next to bulge in bulge binding assay. On the set-up: species or system Homo sapiens. The essentials: as §1
The nature of assay [9]: Effect on DNA binding assessed as binding to HT3GGTA synthetic oligo sequence code by measuring fluorescence stimulation due to AT base pairs next to bulge in bulge binding assay. On the set-up: species or system Homo sapiens. The essentials: as §1
A short description of assay [10]: Effect on DNA binding assessed as binding to HT3AGTA synthetic oligo sequence code by measuring fluorescence stimulation due to AT base pairs next to bulge in bulge binding assay. Further details: species or system Homo sapiens. In a few lines:
as §1

Assay [11] can be described thus: Effect on DNA binding assessed as binding to DA12:BA14 synthetic oligo sequence code by measuring fluorescence stimulation due to AT base pairs next to bulge in bulge binding assay. On the set-up: species or system Homo sapiens. The essentials:
as §1

Assay [12] can be described thus: Effect on DNA binding assessed as binding to HT4AGTT synthetic oligo sequence code by measuring fluorescence stimulation due to AT base pairs next to bulge in bulge binding assay. Further details: species or system Homo sapiens. The essentials:
as §1

Assay [13] can be described thus: Effect on DNA binding assessed as binding to HT3CGTC synthetic oligo sequence code by measuring fluorescence quenching due to GC base pairs next to bulge in bulge binding assay. On the set-up: species or system Homo sapiens. In a few lines: as §1
The species entered for assay [14] is Homo sapiens. Briefly: Effect on slipped DNA synthesis assessed as enhanced synthesis at 40 uM relative to control.
A short description of assay [15]: Effect on DNA binding assessed as binding to HT3GATC synthetic oligo sequence code by measuring fluorescence quenching due to GC base pairs next to bulge in bulge binding assay. Further details: species or system Homo sapiens. In a few lines: as §1
The target in assay [16] is DNA polymerase I Klenow fragment (Escherichia coli) (UniProt P00582). The experiment in a line: Induction of slipped DNA synthesis assessed as incorporation of [32P]TMP at 40 uM.
Assay [17] is described as follows: Effect on DNA binding assessed as binding to HT3AT synthetic oligo sequence code by measuring fluorescence stimulation due to AT base pairs next to bulge in bulge binding assay. On the set-up: species or system Homo sapiens. In a few lines: as §1
The nature of assay [18]: Effect on DNA binding assessed as binding to HT3GGTT synthetic oligo sequence code by measuring fluorescence quenching due to GC base pairs next to bulge in bulge binding assay. Further details: species or system Homo sapiens. The essentials: as §1
The species named for assay [19] is Homo sapiens. The experiment in a line: Effect on DNA binding assessed as binding to DA12:DAc12 synthetic oligo sequence code by measuring fluorescence quenching due to GC base pairs next to bulge in bulge binding assay. The essentials: as §1
Assay [20] can be described thus: Effect on DNA binding assessed as binding to HT3AGTC synthetic oligo sequence code by measuring fluorescence quenching due to GC base pairs next to bulge in bulge binding assay. Further details: species or system Homo sapiens. The essentials:
as §1

Assay [21] is described as follows: Effect on DNA binding assessed as binding to HT3GGTA synthetic oligo sequence code by measuring fluorescence quenching due to GC base pairs next to bulge in bulge binding assay. Further details: species or system Homo sapiens. In a few lines: as §1

For orientation: Kd means the equilibrium constant for the complex coming apart. For `CN[C@H]1[C@@H](O[C@@H]2c3cc4ccccc4cc3[C@@H]3[C@H]2CC[C@@]32C(=O)C=Cc3ccc(OC)cc32)O[C@H](C)[C@H](O)[C@@H]1O`, the Kd in [1] turned out to be 300 nM; in [2], 4100 nM; in assay [3], 160 nM; in assay [4], 260 nM; in assay [5] it was 160 nM; in assay [6], 1700 nM. Further, the Kd came to 130 nM in assay [7]; 550 nM in [8]; 1960 nM in [9]; 1400 nM in assay [10]; 800 nM in [11]; 240 nM in assay [12]. Moreover, the Kd in assay [13] was 170 nM; in assay [15], 150 nM; in [17] it was 13000 nM; in assay [18] it was 110 nM. Further, the figures for the Activity (in the assay listed under Homo sapiens [14]; in assay [16]) were 15.7 and 37000 cpm, respectively. Moreover, the outcome in the assay filed under Homo sapiens [19] was inactive.

Consider `CN[C@H]1[C@@H](O[C@H]2c3cc4ccccc4cc3[C@H]3[C@@H]2CC[C@]32C(=O)C=Cc3ccc(OC)cc32)O[C@H](C)[C@H](O)[C@@H]1O`, for which the dissociation constant Kd in assay [1] was 160 nM; in assay [2] it was 8400 nM; in [3], 100 nM; in [5], 110 nM; in [6] it was 2100 nM; in assay [7], 80 nM. Besides, the Kd in [8] was found to be 1130 nM; in [10], 220 nM; in assay [11], 600 nM; in assay [12], 110 nM; in [13], 150 nM; in [20], 290 nM. Moreover, the dissociation constant Kd in assay [21] worked out at 290 nM; in [15], 240 nM; in assay [17] it was 10000 nM; in [18] it was 140 nM. Moreover, the Activity came out at 31.8 in the assay listed under Homo sapiens [14] and 75000 cpm in [16]. Besides, in the assay filed under Homo sapiens [19], the outcome was inactive.
